# Laboratory results as given in ChEMBL document CHEMBL4433251, “Discovery of BR102375, a new class of non-TZD PPARγ full agonist for the treatment of type 2 diabetes” (Bioorg Med Chem Lett, 2019).
# Active and inactive are the calls of the source. The rule behind the calls is not given here.
# Legend:
# [1] = biological target: T1, Peroxisome proliferator-activated receptor gamma (Mus musculus) (UniProt P37238); test: Agonist activity at PPARgamma in mouse 3T3-L1 cells accessed as increase in insulin stimulated 2-deoxy-D-glucose uptake at 10 uM pre-incubated for 20 mins followed by 2-deoxy-D-glucose addition and measured after 20 to 40 mins by glucose uptake assay; type: cell-based
# T1 sequence (whole entry): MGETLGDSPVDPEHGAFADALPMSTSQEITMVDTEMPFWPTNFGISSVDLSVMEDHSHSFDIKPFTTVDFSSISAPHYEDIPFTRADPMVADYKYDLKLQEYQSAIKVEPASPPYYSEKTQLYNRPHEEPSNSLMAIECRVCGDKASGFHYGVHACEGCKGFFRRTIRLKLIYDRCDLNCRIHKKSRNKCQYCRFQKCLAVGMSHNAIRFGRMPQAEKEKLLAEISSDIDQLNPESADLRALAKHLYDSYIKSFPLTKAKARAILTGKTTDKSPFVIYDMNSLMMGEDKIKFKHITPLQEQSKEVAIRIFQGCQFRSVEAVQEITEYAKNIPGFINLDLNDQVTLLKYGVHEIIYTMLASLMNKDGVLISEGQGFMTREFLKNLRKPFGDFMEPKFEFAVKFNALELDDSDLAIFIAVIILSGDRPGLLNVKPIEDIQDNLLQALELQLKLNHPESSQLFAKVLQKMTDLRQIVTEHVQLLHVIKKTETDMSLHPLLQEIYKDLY
# [2] = Half life in rat at 10 mg/kg, po; type: ADME, organism-based; conditions: in vivo
# [3] = biological target: T2, Peroxisome proliferator-activated receptor gamma (Homo sapiens, UniProt P37231); test: Agonist activity at PPARgamma (unknown origin) assessed as receptor transactivation after 24 hrs by TK-PPRE-Luc expressing cells based luciferase reporter gene assay
# T2 sequence (P37231 whole entry): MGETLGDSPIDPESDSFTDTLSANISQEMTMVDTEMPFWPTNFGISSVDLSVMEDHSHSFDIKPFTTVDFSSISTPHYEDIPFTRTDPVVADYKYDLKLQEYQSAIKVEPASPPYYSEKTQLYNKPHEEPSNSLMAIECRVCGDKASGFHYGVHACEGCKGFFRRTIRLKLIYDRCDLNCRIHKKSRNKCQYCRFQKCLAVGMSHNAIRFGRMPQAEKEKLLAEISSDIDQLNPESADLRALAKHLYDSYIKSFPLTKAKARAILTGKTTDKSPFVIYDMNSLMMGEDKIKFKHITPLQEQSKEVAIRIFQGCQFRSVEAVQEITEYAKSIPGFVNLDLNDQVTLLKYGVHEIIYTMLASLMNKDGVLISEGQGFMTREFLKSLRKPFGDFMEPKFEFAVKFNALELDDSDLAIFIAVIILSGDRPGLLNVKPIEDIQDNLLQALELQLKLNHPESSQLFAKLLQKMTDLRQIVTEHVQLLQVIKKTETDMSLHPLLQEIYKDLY
# Summary of the method: (§1)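 Luciferase reporter gene assay in cells transfected with PPRE and luciferase genes; luciferase induction measured over a range of concentrations to derive EC50 and Amax; Amax expressed as a percentage relative to pioglitazone.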
# CYP2D6 = CYP2D6 (Homo sapiens, UniProt P10635); test: Inhibition of CYP2D6 (unknown origin) assessed as percentage remaining activity at 10 uM; type: ADME; conditions: read-out: INH
# Summary of the method: (§2)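 CYP isoforms 1A2, 2C9, 2C19, 2D6, 3A4: % remaining enzyme activity in presence of 10 uM compound.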
# [4] = Stability in dog liver microsomes assessed as parent compound remaining at 30 mins; type: ADME, Canis lupus familiaris, Microsome; conditions: read-out: Stability
# Summary of the method: (§3)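 Compound incubated with liver microsomes (mouse, rat, dog, human) for 30 min; stability expressed as % of parent concentration remaining.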
# CYP3A4 = CYP3A4 (Homo sapiens, UniProt P08684); test: Inhibition of CYP3A4 (unknown origin) assessed as percentage remaining activity at 10 uM; type: ADME; conditions: read-out: INH; summary of the method: as §2
# [5] = Stability in human liver microsomes assessed as parent compound remaining at 30 mins; type: ADME, Microsome; conditions: read-out: Stability; summary of the method: as §3
# hERG (KCNH2) = hERG (KCNH2) (Homo sapiens, UniProt Q12809); test: Inhibition of human ERG at 10 uM
# Summary of the method: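 hERG: % inhibition measured at 10 µM.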
# [6] = Toxicity in db/db mouse assessed as reduction in food intake at 75 mg/kg, po administered via gavage twice daily and measured on day 7; type: organism-based; conditions: in vivo
# [7] = AUClast in rat at 10 mg/kg, po; type: ADME, organism-based; set-up: dose 10 mg/kg, time 0 - last, route oral; conditions: in vivo
# [8] = biological target: T1, Peroxisome proliferator-activated receptor gamma (Mus musculus); test: Agonist activity at PPARgamma in mouse 3T3-L1 cells assessed as increase in CD36 RNA expression at 10 uM by qRT-PCR analysis; type: cell-based
# Mus musculus [9] = test: Antidiabetic activity in db/db mouse assessed as reduction in blood glucose level at 75 mg/kg, po administered twice daily for 2 weeks and measured on day 14 by OGTT method; type: functional, organism-based
# [10] = biological target: T1, Peroxisome proliferator-activated receptor gamma (Mus musculus); test: Agonist activity at GAL4-tagged mouse PPARgamma LBD expressed in monkey CV1 cells assessed as receptor transactivation incubated for 24 hrs by luciferase reporter gene assay relative to telmisartan; type: cell-based
# CYP2C9 = CYP2C9 (Homo sapiens, UniProt P11712); test: Inhibition of CYP2C9 (unknown origin) assessed as enzyme remaining activity at 10 uM; type: ADME; conditions: read-out: INH; summary of the method: as §2
# [11] = Stability in mouse liver microsomes assessed as parent compound remaining at 30 mins; type: ADME, Microsome; conditions: read-out: Stability; summary of the method: as §3
# CYP1A2 = biological target: T3, CYP1A2 (Homo sapiens, UniProt P05177); test: Inhibition of CYP1A2 (unknown origin) assessed as enzyme remaining activity at 10 uM; type: ADME; conditions: read-out: INH; summary of the method: as §2
# T3 sequence (P05177 whole entry): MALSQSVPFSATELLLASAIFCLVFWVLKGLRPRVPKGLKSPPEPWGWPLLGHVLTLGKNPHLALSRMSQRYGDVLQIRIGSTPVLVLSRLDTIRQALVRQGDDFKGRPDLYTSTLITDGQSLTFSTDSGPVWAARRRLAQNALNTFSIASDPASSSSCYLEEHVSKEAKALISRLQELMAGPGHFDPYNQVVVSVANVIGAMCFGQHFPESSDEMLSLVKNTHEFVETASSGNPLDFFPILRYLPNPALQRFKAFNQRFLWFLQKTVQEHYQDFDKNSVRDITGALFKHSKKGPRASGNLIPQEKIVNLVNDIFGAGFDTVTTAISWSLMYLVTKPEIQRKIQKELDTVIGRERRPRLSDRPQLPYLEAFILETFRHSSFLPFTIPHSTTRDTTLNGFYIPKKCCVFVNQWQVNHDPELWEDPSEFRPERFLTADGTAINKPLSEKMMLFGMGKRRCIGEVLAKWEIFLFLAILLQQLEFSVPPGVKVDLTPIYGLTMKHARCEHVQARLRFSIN
# CYP2C19 = CYP2C19 (Homo sapiens, UniProt P33261); test: Inhibition of CYP2C19 (unknown origin) assessed as percentage remaining activity at 10 uM; type: ADME; conditions: read-out: INH; summary of the method: as §2
# [12] = Cmax in rat at 10 mg/kg, po; type: ADME, organism-based; set-up: dose 10 mg/kg, route oral; conditions: in vivo
# [13] = Tmax in rat at 10 mg/kg, po; type: ADME, organism-based; conditions: in vivo
# [14] = biological target: T4, Peroxisome proliferator-activated receptor gamma (Homo sapiens) (UniProt P37231); test: Agonist activity at PPARgamma (unknown origin) assessed as receptor transactivation after 24 hrs by TK-PPRE-Luc expressing cells based luciferase reporter gene assay relative to pioglitazone; summary of the method: as §1
# T4 sequence (whole entry): T2 sequence (P37231 whole entry)
# 3T3-L1 = test: Induction of preadipocyte differentiation in mouse 3T3L1 cells grown in insulin medium assessed as conversion to matured adipocytes measured after 6 days by oil red O staining based phase contrast microscopy; type: functional, cell-based
# Mus musculus [15] = test: Antidiabetic activity in db/db mouse assessed as reduction in body weight gain at 75 mg/kg, po administered via gavage twice daily for 2 weeks and measured on day 14; type: functional, organism-based
# Mus musculus [16] = test: Antidiabetic activity in db/db mouse assessed as reduction in random blood glucose level at 75 mg/kg, po administered via gavage twice daily for 2 weeks and measured once a week; type: functional, organism-based
# [17] = AUClast in mouse at 10 mg/kg, po; type: ADME, organism-based; set-up: dose 10 mg/kg, route oral, time 0 - last; conditions: in vivo
# [18] = Stability in rat liver microsomes assessed as parent compound remaining at 30 mins; type: ADME, Microsome; conditions: read-out: Stability; summary of the method: as §3
# [19] = Half life in mouse at 10 mg/kg, po; type: ADME, organism-based; conditions: in vivo
# [20] = biological target: T1, Peroxisome proliferator-activated receptor gamma (Mus musculus); test: Agonist activity at PPARgamma in mouse 3T3-L1 cells assessed as increase in AP2 RNA expression at 10 uM by qRT-PCR analysis; type: cell-based
# [21] = Cmax in mouse at 10 mg/kg, po; type: ADME, organism-based; set-up: dose 10 mg/kg, route oral; conditions: in vivo
# [22] = Tmax in mouse at 10 mg/kg, po; type: ADME, organism-based; conditions: in vivo
# Chain of CYP2D6 (P10635 whole entry, canonical isoform): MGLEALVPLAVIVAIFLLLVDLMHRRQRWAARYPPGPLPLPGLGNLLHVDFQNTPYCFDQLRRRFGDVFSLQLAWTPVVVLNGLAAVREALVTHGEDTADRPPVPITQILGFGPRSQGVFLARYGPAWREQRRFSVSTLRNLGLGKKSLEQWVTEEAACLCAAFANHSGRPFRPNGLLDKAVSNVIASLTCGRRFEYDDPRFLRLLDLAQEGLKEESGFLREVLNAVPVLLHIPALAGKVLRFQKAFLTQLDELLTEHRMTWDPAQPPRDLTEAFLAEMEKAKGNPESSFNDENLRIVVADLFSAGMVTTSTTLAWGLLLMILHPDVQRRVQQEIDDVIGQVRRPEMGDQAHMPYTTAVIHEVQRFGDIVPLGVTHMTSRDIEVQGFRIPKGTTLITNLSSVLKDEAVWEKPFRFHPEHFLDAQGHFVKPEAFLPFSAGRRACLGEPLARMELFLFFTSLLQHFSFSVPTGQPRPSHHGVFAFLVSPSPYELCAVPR
# Chain of CYP2C19 (P33261 whole entry): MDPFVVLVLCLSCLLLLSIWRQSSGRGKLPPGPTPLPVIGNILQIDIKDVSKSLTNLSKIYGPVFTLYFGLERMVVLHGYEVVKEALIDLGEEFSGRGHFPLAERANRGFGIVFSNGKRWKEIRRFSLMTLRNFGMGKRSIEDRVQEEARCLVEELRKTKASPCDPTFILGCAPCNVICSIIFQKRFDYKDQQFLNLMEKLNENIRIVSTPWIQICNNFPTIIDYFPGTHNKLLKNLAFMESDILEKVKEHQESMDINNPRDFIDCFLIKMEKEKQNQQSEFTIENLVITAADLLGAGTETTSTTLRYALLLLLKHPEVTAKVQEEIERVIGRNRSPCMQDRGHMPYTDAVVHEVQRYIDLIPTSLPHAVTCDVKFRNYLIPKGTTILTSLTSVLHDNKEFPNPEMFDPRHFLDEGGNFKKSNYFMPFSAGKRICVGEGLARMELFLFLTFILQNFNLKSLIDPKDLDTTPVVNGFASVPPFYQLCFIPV
# Chain of CYP2C9 (P11712 whole entry): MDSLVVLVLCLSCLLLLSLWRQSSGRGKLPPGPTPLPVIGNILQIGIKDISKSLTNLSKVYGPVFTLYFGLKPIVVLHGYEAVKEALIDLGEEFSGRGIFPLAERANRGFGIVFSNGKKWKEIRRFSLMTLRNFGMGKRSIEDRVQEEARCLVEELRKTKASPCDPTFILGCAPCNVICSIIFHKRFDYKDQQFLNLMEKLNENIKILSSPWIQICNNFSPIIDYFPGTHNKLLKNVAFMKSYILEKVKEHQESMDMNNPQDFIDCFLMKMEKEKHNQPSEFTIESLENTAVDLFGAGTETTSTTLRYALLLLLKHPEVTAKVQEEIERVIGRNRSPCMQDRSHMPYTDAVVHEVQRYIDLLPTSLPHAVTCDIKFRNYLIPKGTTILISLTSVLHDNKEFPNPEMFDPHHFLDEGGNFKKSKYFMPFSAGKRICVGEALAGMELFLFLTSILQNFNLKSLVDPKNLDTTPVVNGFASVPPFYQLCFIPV
# Chain of hERG (KCNH2) (Q12809 whole entry): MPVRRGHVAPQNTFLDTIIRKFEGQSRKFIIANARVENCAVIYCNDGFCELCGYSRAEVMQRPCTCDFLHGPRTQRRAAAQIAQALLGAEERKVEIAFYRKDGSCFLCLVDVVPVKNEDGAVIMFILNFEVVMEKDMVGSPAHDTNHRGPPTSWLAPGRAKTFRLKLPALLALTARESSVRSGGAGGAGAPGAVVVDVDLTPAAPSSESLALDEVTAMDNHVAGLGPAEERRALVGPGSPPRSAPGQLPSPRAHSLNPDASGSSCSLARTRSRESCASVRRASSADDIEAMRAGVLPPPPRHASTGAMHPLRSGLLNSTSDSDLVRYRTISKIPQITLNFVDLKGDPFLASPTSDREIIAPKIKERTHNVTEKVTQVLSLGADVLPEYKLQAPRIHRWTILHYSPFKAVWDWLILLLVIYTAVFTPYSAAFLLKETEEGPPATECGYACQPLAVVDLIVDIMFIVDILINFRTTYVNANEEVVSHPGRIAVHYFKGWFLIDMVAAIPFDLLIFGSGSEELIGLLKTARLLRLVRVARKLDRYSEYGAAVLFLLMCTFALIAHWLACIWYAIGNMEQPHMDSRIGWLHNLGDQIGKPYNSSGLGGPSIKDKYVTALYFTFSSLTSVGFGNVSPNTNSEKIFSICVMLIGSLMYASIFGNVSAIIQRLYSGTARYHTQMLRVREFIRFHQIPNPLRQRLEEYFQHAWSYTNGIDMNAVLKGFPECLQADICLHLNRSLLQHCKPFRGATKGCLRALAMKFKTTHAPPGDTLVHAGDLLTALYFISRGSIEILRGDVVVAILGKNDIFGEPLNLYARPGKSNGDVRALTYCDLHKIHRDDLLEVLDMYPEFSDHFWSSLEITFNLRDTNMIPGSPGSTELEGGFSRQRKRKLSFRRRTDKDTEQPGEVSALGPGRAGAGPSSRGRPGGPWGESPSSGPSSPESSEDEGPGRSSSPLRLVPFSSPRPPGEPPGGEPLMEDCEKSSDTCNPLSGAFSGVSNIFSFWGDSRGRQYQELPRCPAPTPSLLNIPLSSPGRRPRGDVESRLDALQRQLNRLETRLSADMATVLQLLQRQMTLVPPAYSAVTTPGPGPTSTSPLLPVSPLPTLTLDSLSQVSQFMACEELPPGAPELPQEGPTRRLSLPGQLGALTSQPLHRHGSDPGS
# Chain of CYP3A4 (P08684 whole entry): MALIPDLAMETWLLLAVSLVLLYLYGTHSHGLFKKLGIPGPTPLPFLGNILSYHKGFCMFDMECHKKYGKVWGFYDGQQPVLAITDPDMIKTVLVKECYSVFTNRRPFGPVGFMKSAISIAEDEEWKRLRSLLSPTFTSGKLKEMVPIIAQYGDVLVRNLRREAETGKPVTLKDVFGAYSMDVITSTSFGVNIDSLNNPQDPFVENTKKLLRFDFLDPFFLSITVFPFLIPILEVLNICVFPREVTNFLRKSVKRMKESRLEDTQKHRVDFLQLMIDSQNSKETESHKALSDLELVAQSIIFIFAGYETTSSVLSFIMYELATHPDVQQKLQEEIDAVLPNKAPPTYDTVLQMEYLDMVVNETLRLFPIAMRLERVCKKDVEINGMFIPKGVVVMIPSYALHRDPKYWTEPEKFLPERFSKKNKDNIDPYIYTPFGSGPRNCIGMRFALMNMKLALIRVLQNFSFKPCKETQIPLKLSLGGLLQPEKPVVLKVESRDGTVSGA
smiles,measurement,setting,value
CCCCc1nc(C)c(Cc2nc(C(C)(C)C)no2)c(=O)n1Cc1ccc(-c2ccccc2-c2noc(=O)[nH]2)cc1,Activity,[1],Active
same,half-life,[2],107 min
same,EC50,[3],280 nM
same,activity at 10 µM,CYP2D6,93%
same,remaining at 0.5 h,[4],11%
same,activity at 10 µM,CYP3A4,64%
same,remaining at 0.5 h,[5],17%
same,inhibition at 10 µM,hERG (KCNH2),8.3%
same,Activity,[6],Toxic
same,AUC(0-t),[7],889 ng·h/mL
same,Activity,[8],Active
same,Activity,Mus musculus [9],Active
same,%max,[10],331%
same,activity at 10 µM,CYP2C9,57%
same,remaining at 0.5 h,[11],11%
same,activity at 10 µM,CYP1A2,88%
same,activity at 10 µM,CYP2C19,84%
same,Cmax,[12],1320 ng/mL
same,Tmax,[13],18 min
same,%max,[14],98%
same,Activity,3T3-L1,Dose-dependent effect
same,Activity,Mus musculus [15],inactive
same,Activity,Mus musculus [16],Active
same,AUC(0-t),[17],584 ng·h/mL
same,remaining at 0.5 h,[18],12%
same,half-life,[19],70.8 min
same,Activity,[20],Active
same,Cmax,[21],949 ng/mL
same,Tmax,[22],19.8 min
